Blank lines part the entries; values can stand above or below the molecule they belong to.
Assays:
[1] = target: T1, Amine oxidase [flavin-containing] B (Rattus norvegicus, UniProt P19643); assay: In vitro inhibitory activity on rat brain MAO-B.
T1 sequence (P19643 whole entry): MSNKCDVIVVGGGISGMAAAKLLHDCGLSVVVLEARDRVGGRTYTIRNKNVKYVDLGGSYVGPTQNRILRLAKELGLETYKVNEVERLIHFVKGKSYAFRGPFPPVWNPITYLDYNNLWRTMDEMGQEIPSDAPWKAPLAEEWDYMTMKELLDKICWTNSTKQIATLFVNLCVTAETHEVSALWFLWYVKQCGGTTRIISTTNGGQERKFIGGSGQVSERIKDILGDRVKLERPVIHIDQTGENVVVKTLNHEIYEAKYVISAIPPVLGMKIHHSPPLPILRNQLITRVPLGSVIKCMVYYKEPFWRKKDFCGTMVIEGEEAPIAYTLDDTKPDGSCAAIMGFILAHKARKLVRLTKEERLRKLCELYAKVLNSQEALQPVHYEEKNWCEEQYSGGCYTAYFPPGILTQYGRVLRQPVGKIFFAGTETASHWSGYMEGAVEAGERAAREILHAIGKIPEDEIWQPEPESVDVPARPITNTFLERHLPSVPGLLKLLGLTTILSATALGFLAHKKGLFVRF
In short: (§1)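 Radiochemical assay at 37 °C, pH 7.4: MAO A with 10 μM [14C]5-HT, MAO B with 5 μM [14C]PEA. Drug preincubated 20 min with enzyme. Three experiments in duplicate.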

[2] = target: T2, Amine oxidase [flavin-containing] A (Rattus norvegicus, UniProt P21396); assay: In Vitro evaluation for the inhibitory activity on rat brain by MAO-A at 100 uM
T2 sequence (P21396 whole entry): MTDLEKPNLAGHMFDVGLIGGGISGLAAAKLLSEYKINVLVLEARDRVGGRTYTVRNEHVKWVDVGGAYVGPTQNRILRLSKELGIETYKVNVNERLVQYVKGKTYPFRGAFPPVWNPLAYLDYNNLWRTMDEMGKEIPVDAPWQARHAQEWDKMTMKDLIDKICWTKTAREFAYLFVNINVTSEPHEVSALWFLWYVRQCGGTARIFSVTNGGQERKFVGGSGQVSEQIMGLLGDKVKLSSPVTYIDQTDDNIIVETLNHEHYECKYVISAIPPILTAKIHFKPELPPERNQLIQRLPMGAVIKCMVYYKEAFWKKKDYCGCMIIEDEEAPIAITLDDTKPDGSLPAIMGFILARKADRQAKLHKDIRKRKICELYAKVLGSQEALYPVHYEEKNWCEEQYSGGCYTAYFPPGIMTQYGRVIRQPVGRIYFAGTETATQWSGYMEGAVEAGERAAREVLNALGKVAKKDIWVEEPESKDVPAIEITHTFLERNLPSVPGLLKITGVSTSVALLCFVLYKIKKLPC
In short: (§2)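 Male Sprague-Dawley rat brain crude mitochondrial fraction, 0.195 mg protein/mL. Radiochemical assay at 37 °C, pH 7.4: MAO A with 10 μM [14C]5-HT, MAO B with 5 μM [14C]PEA. Drug preincubated 20 min with enzyme. […] Three experiments in duplicate.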

[3] = target: T2, Amine oxidase [flavin-containing] A; assay: Compound was evaluated for the time-dependence inhibition of MAO-A at 60 minutes of preincubated period. values are same with or without pre-incubation
[4] = target: T1, Amine oxidase [flavin-containing] B; assay: Ex-Vivo Time course of evaluation for the percentage inhibition of MAO-B for 48 hr at single dose 5 mg/kg through oral gavage; assay type: organism-based; set-up: dose 5 mg/kg, route oral
In short: (§3)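 Fasted male Sprague-Dawley rats (150 g) dosed orally by gavage, drug suspended in Tween 80 plus 0.5% methylcellulose; vehicle controls. The 100 mg/kg arm was dosed daily for 9 days. Four rats per time point; brains frozen and homogenized in 0.1 M phosphate pH 7.4. Assayed at 37 °C with 8 μM [14C]PEA for 1 min; toluene/ethyl acetate extraction. Percent inhibition vs control, mean ± SEM.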

[5] = target: T1, Amine oxidase [flavin-containing] B; assay: Compound was evaluated for the time-dependence inhibition of MAO-B at 20 minutes pre-incubation periods
In short: (§4)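 Male Sprague-Dawley rat brain crude mitochondrial fraction, MAO B. Drug preincubated with enzyme at 37 °C for 0, 20, 30 or 60 min, then radiochemical assay with 5 μM [14C]PEA at pH 7.4. IC50 read graphically from 9–12 concentrations; three experiments in duplicate.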

[6] = target: T1, Amine oxidase [flavin-containing] B; assay: Ex-Vivo percentage inhibition of MAO-B after 24 hr single 5 mg/kg dose by oral gavage; assay type: organism-based; set-up: dose 5 mg/kg, route oral
In short: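 Ex vivo oral gavage in fasted male Sprague-Dawley rats (Tween 80 / 0.5% methylcellulose), four rats per group. Brain homogenate taken 24 h after dosing. MAO B assayed with 8 μM [14C]PEA, 1 min at 37 °C; percent inhibition vs vehicle control.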

[7] = target: T1, Amine oxidase [flavin-containing] B; assay: Ex-Vivo Time course of evaluation for the percentage inhibition of MAO-B for 4 hr at single dose 5 mg/kg through oral gavage; assay type: organism-based; set-up: dose 5 mg/kg, route oral; in short: as §3
[8] = target: T1, Amine oxidase [flavin-containing] B; assay: Compound was evaluated for the time-dependence inhibition of MAO-B at 0 minute pre-incubation periods; in short: as §4
[9] = target: T1, Amine oxidase [flavin-containing] B; assay: Ex-Vivo Time course of evaluation for the percentage inhibition of MAO-B for 0.5 hr at single dose 5 mg/kg through oral gavage; assay type: organism-based; set-up: dose 5 mg/kg, route oral; in short: as §3
[10] = target: T1, Amine oxidase [flavin-containing] B; assay: Ex-Vivo Time course of evaluation for the percentage inhibition of MAO-B for 1 hr at single dose 5 mg/kg through oral gavage; assay type: organism-based; set-up: dose 5 mg/kg, route oral; in short: as §3
[11] = target: T2, Amine oxidase [flavin-containing] A; assay: In vitro inhibitory activity on rat brain by monoamine oxidase A (MAO-A); in short: as §1
[12] = target: T1, Amine oxidase [flavin-containing] B; assay: Compound was evaluated for the time-dependence inhibition of MAO-B at 30 minutes pre-incubation periods; in short: as §4
[13] = target: T1, Amine oxidase [flavin-containing] B; assay: Compound was evaluated for the time-dependence inhibition of MAO-B at 60 minutes preincubation periods; in short: as §4
[14] = Selectivity for B form was estimated by the ratio of IC50 (MAO A) at 60 min to that of (MAO B)
[15] = target: T2, Amine oxidase [flavin-containing] A; assay: In Vitro evaluation for the inhibitory activity on rat brain by MAO-A at 100 uM; No Inhibition; in short: as §2
[16] = target: T1, Amine oxidase [flavin-containing] B; assay: Ex-Vivo Time course of evaluation for the percentage inhibition of MAO-B for 4 hr at single dose 5 mg/kg through oral gavage [p<0.05 (Bonferroni''s test)]; assay type: organism-based; set-up: dose 5 mg/kg, route oral; in short: as §3
[17] = target: T1, Amine oxidase [flavin-containing] B; assay: Ex-Vivo Time course of evaluation for the percentage inhibition of MAO-B for 1 hr at single dose 5 mg/kg through oral gavage (p<0.001); assay type: organism-based; set-up: dose 5 mg/kg, route oral; in short: as §3

SMILES: CC(C#N)Cn1nc(-c2ccc(OCc3ccccc3)cc2)oc1=O (stereo not drawn)
IC50 [1]: 2400 nM
inhibition at 100 µM [2]: 13%

SMILES: N#CCCn1nc(-c2ccc(OCc3ccccc3)cc2)oc1=S
IC50 [3]: 12000 nM
IC50 [1]: 4.4 nM
inhibition at 5 mg/kg [4]: 8%
IC50 [5]: 6.6 nM
inhibition at 5 mg/kg [6]: 21%
inhibition at 5 mg/kg [7]: 74%
IC50 [8]: 47 nM
inhibition at 5 mg/kg [9]: 68%
inhibition at 5 mg/kg [10]: 84%
IC50 [11]: 12000 nM
IC50 [12]: 4.7 nM
IC50 [13]: 3.7 nM
Selectivity [14]: 3200

SMILES: N#CCCCCn1nc(-c2ccc(OCc3ccccc3)cc2)oc1=O
IC50 [1]: 490 nM
IC50 [15]: Not Active

SMILES: Cc1ccc(COc2ccc(C3=NN(CCC#N)C(=O)CO3)cc2)cc1
IC50 [1]: 320 nM
IC50 [11]: 250000 nM

SMILES: CC(C#N)n1nc(-c2ccc(OCc3ccccc3)cc2)oc1=O (stereo not drawn)
IC50 [1]: 48000 nM
inhibition at 100 µM [2]: 4%

SMILES: N#CCCN1N=C(c2ccc(OCc3ccccc3)cc2)OCC1=O
IC50 [1]: 18 nM
inhibition at 5 mg/kg [4]: 16%
inhibition at 5 mg/kg [6]: 23%
inhibition at 5 mg/kg [7]: 22%
inhibition at 5 mg/kg [9]: 21%
inhibition at 5 mg/kg [10]: 31%
IC50 [11]: 160000 nM

SMILES: COc1cccc(COc2ccc(C3=NN(CCC#N)C(=O)CO3)cc2)c1
IC50 [1]: 68 nM
IC50 [11]: 32000 nM

SMILES: Cc1cccc(COc2ccc(C3=NN(CCC#N)C(=O)CO3)cc2)c1
IC50 [1]: 31 nM
IC50 [11]: 40000 nM

SMILES: N#CCCN1N=C(c2ccc(OCc3ccc(Cl)cc3)cc2)OCC1=O
IC50 [1]: 100 nM
IC50 [11]: 3400 nM

SMILES: O=c1oc(-c2ccc(OCc3ccccc3)cc2)nn1CCO
IC50 [3]: 140000 nM
IC50 [1]: 3.7 nM
IC50 [5]: 4.6 nM
inhibition at 5 mg/kg [6]: 8%
inhibition at 5 mg/kg [7]: 70%
IC50 [8]: 33 nM
inhibition at 5 mg/kg [9]: 65%
inhibition at 5 mg/kg [10]: 82%
IC50 [11]: 140000 nM
IC50 [12]: 4.4 nM
IC50 [13]: 4.6 nM
Selectivity [14]: 30400

Results, then the molecule that gave them:

IC50 [1]: 4300 nM
IC50 [11]: 2600 nM
SMILES: N#CCCn1nc(-c2ccc(OCc3ccc([N+](=O)[O-])cc3)cc2)oc1=S

IC50 [1]: 910 nM
IC50 [11]: 4800 nM
SMILES: COc1ccc(COc2ccc(-c3nn(CCC#N)c(=S)o3)cc2)cc1

IC50 [1]: 410 nM
IC50 [15]: Not Active
SMILES: N#CCCCn1nc(-c2ccc(OCc3ccccc3)cc2)oc1=O

IC50 [1]: 66 nM
IC50 [11]: 14000 nM
SMILES: Cc1cccc(COc2ccc(-c3nn(CCC#N)c(=S)o3)cc2)c1

IC50 [1]: 88 nM
IC50 [11]: 45000 nM
SMILES: COc1ccc(COc2ccc(C3=NN(CCC#N)C(=O)CO3)cc2)cc1

IC50 [1]: 15 nM
inhibition at 5 mg/kg [4]: 1%
inhibition at 5 mg/kg [16]: 14%
inhibition at 5 mg/kg [17]: 22%
inhibition at 5 mg/kg [6]: -3%
inhibition at 5 mg/kg [9]: 9%
IC50 [11]: 25000 nM
SMILES: Cc1ccc(COc2ccc(-c3nn(CCC#N)c(=O)o3)cc2)cc1

Reference: ChEMBL document CHEMBL1126975 (J Med Chem, 1993)
